Assays:
[1] = Permeability of the compound at 10 uM after 5 hrs by PAMPA; format: ADME; settings: read-out: permeability
Outline: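 Parallel artificial membrane permeability assay reported as effective permeability Pe (10−6 cm/s). Pe > 1.5 is taken as high permeability.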

[2] = Solubility of the compound in pH 7.4 Tris HCl buffer; format: physicochemical
[3] = Solubility of the compound in DMSO; format: physicochemical
[4] = target: T1, Tyrosyl-DNA phosphodiesterase 2 (Homo sapiens, UniProt O95551); assay: Inhibition of recombinant human TDP2 using T5PNP as substrate preincubated for 10 mins followed by substrate addition and measured after 30 mins
T1 sequence (O95551 whole entry): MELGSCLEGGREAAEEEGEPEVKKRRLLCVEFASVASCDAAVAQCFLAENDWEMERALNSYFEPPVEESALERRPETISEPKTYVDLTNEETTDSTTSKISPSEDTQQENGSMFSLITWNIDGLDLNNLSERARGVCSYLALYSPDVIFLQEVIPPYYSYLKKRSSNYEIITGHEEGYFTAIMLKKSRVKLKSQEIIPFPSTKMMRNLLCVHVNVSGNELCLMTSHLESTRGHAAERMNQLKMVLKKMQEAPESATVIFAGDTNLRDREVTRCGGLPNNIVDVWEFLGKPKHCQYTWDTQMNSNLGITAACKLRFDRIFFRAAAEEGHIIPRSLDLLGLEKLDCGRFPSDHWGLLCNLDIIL

HeLa = assay: Cytotoxicity against human HeLa cells after 72 hrs by MTT assay; format: cell-based
Outline: (§1)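 Compounds tested at 50 μM and 100 μM to give CC50. Two independent experiments were run, each in triplicate.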

HepG2 = assay: Cytotoxicity against human HepG2 cells after 72 hrs by MTT assay; format: cell-based; settings: hepg2, 72 h; outline: as §1

O=C(Nc1nc2nc(-c3ccccc3)ccn2n1)c1cccc([N+](=O)[O-])c1
Papp at 5 h, 10 µM [1]: 0.16 ×10⁻⁶ cm/s
solubility [2]: Soluble
solubility [3]: Soluble

O=C(Nc1nc2nc(-c3ccccc3)ccn2n1)c1cccc(Br)c1
solubility [3]: Insoluble

N#Cc1cccc(C(=O)Nc2nc3nc(-c4ccccc4)ccn3n2)c1
solubility [3]: Insoluble

O=C(Nc1nc2nc(-c3ccccc3)ccn2n1)c1ccccc1
solubility [3]: Insoluble

NC1=CC(N)=C2C=CC(=O)N=C2C1=O
IC50 [4]: 1.7 µM
Papp at 5 h, 10 µM [1]: 0.095 ×10⁻⁶ cm/s

O=C(Nc1nc2cc(-c3ccccc3)ccn2n1)c1cccc(Cl)c1
CC50 (HeLa): > 100 µM
Papp at 5 h, 10 µM [1]: 0.9 ×10⁻⁶ cm/s
CC50 (HepG2): > 100 µM

O=C(Nc1nc2cc(-c3cccnc3)ccn2n1)c1cccc(Cl)c1
CC50 (HeLa): > 100 µM
Papp at 5 h, 10 µM [1]: 6.3 ×10⁻⁶ cm/s
CC50 (HepG2): > 100 µM

O=C(Nc1nc2nc(-c3ccccc3)ccn2n1)c1cccc(C(F)(F)F)c1
solubility [3]: Insoluble

O=C(Nc1nc2nc(-c3ccccc3)ccn2n1)c1ccc([N+](=O)[O-])cc1
solubility [3]: Insoluble

O=C(Nc1nc2cc(-c3ccccc3)ccn2n1)c1cccc([N+](=O)[O-])c1
Papp at 5 h, 10 µM [1]: 0.15 ×10⁻⁶ cm/s

Reference: ChEMBL document CHEMBL4371040, “Triazolopyrimidine and triazolopyridine scaffolds as TDP2 inhibitors” (Bioorg Med Chem Lett, 2019)
